Results reported in ChEMBL document CHEMBL1949558, “Hypoxylonols C-F, benzo[j]fluoranthenes from Hypoxylon truncatum” (J Nat Prod, 2012).

Tests used:
HUVEC = test: Antiangiogenic activity in HUVEC assessed as inhibition of cell proliferation after 72 hrs by MTT assay; format: functional, cell-based; settings: Homo sapiens
In short: (§1)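 Cells were purchased and seeded at 3000/well on collagen-coated plates for 3 h at 37 °C, 5% CO2: HUVECs in EGM-2, HUAECs in EGM-2MV. The medium was then swapped to 1% FBS-EBM-2 for 21 h. VEGF (1 nM) and samples were added for 72 h. Proliferation was read with WST-8 at 450 nm, and inhibition was expressed as IC50.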

[1] = Antiangiogenic activity in HUAEC assessed as inhibition of cell proliferation after 72 hrs by MTT assay; format: functional; settings: Homo sapiens; in short: as §1

Compound	IC50 (HUVEC)	IC50 [1]
CO[C@@H]1C[C@H](O)C2=C3c4cccc(O)c4C(=O)C[C@@H]3c3ccc(O)c1c32 [HYPOXYLONOL E]	7.4 µM	4.1 µM
O=C1C[C@H]2C(=C3c4c2ccc(O)c4[C@@H](O)C[C@@H]3O)c2cccc(O)c21 [HYPOXYLONOL C]	21 µM	16 µM
O=C1C[C@H]2C(=C3c4c2ccc(O)c4[C@H](O)C[C@@H]3O)c2cccc(O)c21 [HYPOXYLONOL F]	17 µM	14 µM
CCO[C@@H]1C[C@H](O)C2=C3c4cccc(O)c4C(=O)C[C@@H]3c3ccc(O)c1c32 [HYPOXYLONOL D]	6.9 µM	6.1 µM
CO[C@H]1C[C@H](O)C2=C3c4cccc(O)c4C(=O)C[C@@H]3c3ccc(O)c1c32 [HYPOXYLONOL B]	24 µM	24 µM
CCO[C@H]1C[C@H](O)C2=C3c4cccc(O)c4C(=O)C[C@@H]3c3ccc(O)c1c32 [HYPOXYLONOL A]	15 µM	16 µM
